Reference: ChEMBL document CHEMBL4130607, “Sodium-Periodate-Mediated Harringtonine Derivatives and Their Antiproliferative Activity against HL-60 Acute Leukemia Cells” (J Nat Prod, 2018)

Legend:
HL-60 = test: Antiproliferative activity against human HL60 cells after 62 hrs by MTS assay; assay type: functional, cell-based; conditions: HL-60, 62 h
In short: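 HL-60 cells kept in RPMI-1640 with 10% heat-inactivated FBS, penicillin/streptomycin, 37 °C, 5% CO2. Seeded at 2.0 × 10^4 cells/mL with increasing compound concentrations for 62 h. MTS reagent added, formazan absorbance read at 492/620 nm after 2 h. IC50 from linear regression of viability against log concentration. Mean ± SD of triplicate tests.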

[1] = Drug uptake in human HL60 cells at 10 uM after 3 hrs by indirect competitive ELISA; assay type: ADME, cell-based; conditions: hl-60, 3 h
In short: (§1)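 HL-60 cells at 5.0 × 10^5 cells/mL were preincubated 1 h, then exposed to compound (final 1, 10 or 100 μM) for 3 h. Cells were washed three times in PBS and lysed in RIPA buffer on ice for 20 min. Cleared supernatant was run in icELISA: HT–HSA coated plate, competition with mAb 1D2, HRP anti-mouse IgG, ABTS, A405. Result given as ng per 5 × 10^6 cells and uptake rate %.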

[2] = Drug uptake in human HL60 cells at 100 uM after 3 hrs by indirect competitive ELISA; assay type: ADME, cell-based; conditions: hl-60, 3 h; in short: as §1
[3] = Drug uptake in human HL60 cells at 1 uM after 3 hrs by indirect competitive ELISA; assay type: ADME, cell-based; conditions: hl-60, 3 h; in short: as §1

IC50 (HL-60) [µM]	SMILES	Drug uptake [1] [%]	Drug uptake [2] [%]	Drug uptake [3] [%]
> 100	COC1=C[C@]23CCC(=O)N2CCc2cc4c(cc2[C@@H]3[C@@H]1OC(=O)[C@@](O)(CCC(C)(C)O)CC(=O)O)OCO4	–	–	–
> 100	COC1=C[C@]23CCCN2C(=O)c2cc4c(cc2[C@@H]3[C@@H]1OC(=O)[C@@](O)(CCC(C)(C)O)CC(=O)O)OCO4	–	–	–
> 100	COC1=C[C@]23CCCN2CCc2cc4c(cc2[C@@H]3[C@@H]1OC(=O)[C@@](O)(CCC(C)(C)O)CC(=O)O)OCO4	–	–	–

Further lines, the compound ahead of its results:

SMILES	IC50 (HL-60) [µM]	Drug uptake [1] [%]	Drug uptake [2] [%]	Drug uptake [3] [%]
COC(=O)C[C@](O)(CCC(C)(C)O)C(=O)O[C@@H]1C(OC)=C[C@]23CCC(=O)N2CCc2cc4c(cc2[C@H]13)OCO4	> 100	0.02	0.02	0.09
COC(=O)C[C@](O)(CCC(C)(C)O)C(=O)O[C@@H]1C(OC)=C[C@]23CCCN2C(=O)c2cc4c(cc2[C@H]13)OCO4	> 100	–	–	–
COC1=C[C@]23CCCN2CCc2cc4c(cc2[C@@H]3[C@@H]1O)OCO4 [CEPHALOTAXINE]	61.2	–	–	–
COC(=O)C[C@](O)(CCC(C)(C)O)C(=O)O[C@@H]1C(OC)=C[C@]23CCCN2CCc2cc4c(cc2[C@H]13)OCO4 [HARRINGTONINE]	0.047	0.61	0.35	3.34
COC(=O)C[C@](O)(CCCC(C)(C)O)C(=O)O[C@@H]1C(OC)=C[C@]23CCCN2CCc2cc4c(cc2[C@H]13)OCO4 [OMACETAXINE MEPESUCCINATE]	0.022	–	–	–
